Assay results from ChEMBL document CHEMBL4033658, “Design and expeditious synthesis of organosilanes as potent antivirals targeting multidrug-resistant influenza A viruses” (Eur J Med Chem, 2017).

Key:
[1] = Selectivity index, ratio of CC50 for MDCK cells to EC50 for Influenza A virus A/WSN/33 (H1N1); assay type: toxicity; conditions: dog, read-out: Ratio CC50/EC50
Influenza A virus [2] = assay: Inhibition of Influenza A virus AM2 proton channel expressed in Xenopus laevis frog oocytes at 100 uM after 2 mins by electrophysiological two-electrode voltage clamp assay; assay type: cell-based
In short: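 Two-electrode voltage clamp on oocytes microinjected with RNA for AM2-WT or AM2-S31N. Compound at 100 µM for 2 min at pH 5.5. Read-out is percent inhibition of AM2 current, mean of three independent measurements.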

MDCK = assay: Cytotoxicity against MDCK cells after 48 hrs by neutral red uptake assay; assay type: cell-based, Canis lupus familiaris; conditions: dog
In short: (§1)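 Serially diluted compound in serum-free DMEM for 48 h at 37 °C, 5% CO2. Neutral red 40 µg/mL for 4 h, absorbance read at 540 nm. CC50 from variable-slope dose-response fit.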

[3] = Antiviral activity against Influenza A virus A/WSN/33(H1N1) infected in MDCK cells expressing ST6Gal 1 preincubated with virus and cells for 30 mins followed viral infection measured after 2 to 3 days by naphthalene black dye-based plaque reduction assay; assay type: functional, cell-based, Influenza A virus (A/WSN/1933(H1N1))
[4] = Antiviral activity against Influenza A virus A/Washington/29/2009(H1N1) infected in MDCK cells expressing ST6Gal 1 preincubated with virus and cells for 30 mins followed viral infection measured after 2 to 3 days by naphthalene black dye-based plaque reduction assay; assay type: functional, cell-based
In short: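 Plaque reduction assay in MDCK cells expressing ST6Gal I instead of regular MDCK cells. Virus stocks were grown in MDCK cells with 2 µg/ml N-acetyl trypsin, harvested at 2 days and clarified, then titered by plaque assay on ST6Gal I-expressing MDCK cells.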

[5] = Selectivity index, ratio of CC50 for human A549 cells to EC50 for Influenza A virus A/Washington/29/2009 (H1N1); assay type: toxicity; conditions: read-out: Ratio CC50/EC50
[6] = Selectivity index, ratio of CC50 for human A549 cells to EC50 for Influenza A virus A/Texas/04/2009 (H1N1); assay type: toxicity; conditions: read-out: Ratio CC50/EC50
[7] = Selectivity index, ratio of CC50 for human A549 cells to EC50 for Influenza A virus A/Switzerland/9715293/2013 (H3N2); assay type: toxicity; conditions: read-out: Ratio CC50/EC50
[8] = Antiviral activity against Influenza A virus A/Texas/04/2009(H1N1) infected in MDCK cells expressing ST6Gal 1 preincubated with virus and cells for 30 mins followed viral infection measured after 2 to 3 days by naphthalene black dye-based plaque reduction assay; assay type: functional, cell-based
A549 = assay: Cytotoxicity against human A549 cells after 48 hrs by neutral red uptake assay; assay type: cell-based; conditions: a549, 48 h; in short: as §1
Influenza A virus [9] = assay: Antiviral activity against Influenza A virus A/Switzerland/9715293/2013 (H3N2) infected in MDCK cells expressing ST6Gal 1 preincubated with virus and cells for 30 mins followed viral infection measured after 2 to 3 days by naphthalene black dye-based plaque reduction assay; assay type: functional, cell-based
[10] = Selectivity index, ratio of CC50 for human A549 cells to EC50 for Influenza A virus A/California/07/2009 (H1N1); assay type: toxicity; conditions: read-out: Ratio CC50/EC50
[11] = Selectivity index, ratio of CC50 for human A549 cells to EC50 for Influenza A virus A/WSN/33(H1N1); assay type: toxicity; conditions: read-out: Ratio CC50/EC50
[12] = Antiviral activity against Influenza A virus A/Denmark/528/2009(H1N1) infected in MDCK cells expressing ST6Gal 1 preincubated with virus and cells for 30 mins followed viral infection measured after 2 to 3 days by naphthalene black dye-based plaque reduction assay; assay type: functional, cell-based
[13] = Antiviral activity against Influenza A virus A/California/07/2009(H1N1) infected in MDCK cells expressing ST6Gal 1 preincubated with virus and cells for 30 mins followed viral infection measured after 2 to 3 days by naphthalene black dye-based plaque reduction assay; assay type: functional, cell-based
[14] = Selectivity index, ratio of CC50 for human A549 cells to EC50 for Influenza A virus A/Denmark/528/2009 (H1N1); assay type: toxicity; conditions: read-out: Ratio CC50/EC50
[15] = Selectivity index, ratio of CC50 for human A549 cells to EC50 for Influenza A virus A/Denmark/524/2009 (H1N1); assay type: toxicity; conditions: read-out: Ratio CC50/EC50
Influenza A virus [16] = assay: Antiviral activity against Influenza A virus A/Denmark/524/2009 (H1N1) infected in MDCK cells expressing ST6Gal 1 preincubated with virus and cells for 30 mins followed viral infection measured after 2 to 3 days by naphthalene black dye-based plaque reduction assay; assay type: functional, cell-based

Compound | selectivity ratio [1] | inhibition (Influenza A virus [2]) [%] | CC50 (MDCK) [µM] | EC50 [3] [µM] | further results
C[Si](C)(C)c1ccc(CNC23CC4CC(CC(C4)C2)C3)nc1 | 3 | 5.9 | 10.3 | 3.4 | –
CC[Si](C)(C)c1ccc(CNC23CC4CC(CC(O)(C4)C2)C3)cc1 | – | 18.2 | 21.8 | – | –
C[Si](C)(c1ccccc1)c1ccc(CNC23CC4CC(CC(O)(C4)C2)C3)cc1 | 2.3 | 33.6 | 13.3 | 5.9 | –
C[Si](C)(C)c1ccc(CNC23CC4CC(CC(O)(C4)C2)C3)cc1 | 102 | 9.5 | 40.7 | – | EC50 [4]: 1400 nM; selectivity ratio [5]: 52.3; selectivity ratio [6]: 122; selectivity ratio [7]: 105; EC50 [8]: 600 nM; CC50 (A549): 73.2 µM; EC50 (Influenza A virus [9]): 700 nM; selectivity ratio [10]: 61; selectivity ratio [11]: 183; EC50 [12]: 3000 nM; EC50 [13]: 1200 nM; selectivity ratio [14]: 24.4; EC50 ([3]; Influenza A virus, MDCK): 0.4 µM; selectivity ratio [15]: 122; EC50 (Influenza A virus [16]): 600 nM
CC(C)[Si](c1ccc(CNC23CC4CC(CC(O)(C4)C2)C3)cc1)(C(C)C)C(C)C | – | 17.8 | 11.4 | – | EC50 ([3]; Influenza A virus, MDCK): > 10 µM
CC(C)(C)c1ccc(CNC23CC4CC(CC(O)(C4)C2)C3)cc1 | 12.8 | 22.3 | 32 | 2.5 | –
CC(C)(C)c1ccc(CNC23CC4CC(CC(C4)C2)C3)cc1 | 3.7 | 9.9 | 12.8 | 3.5 | –
C[Si](C)(C)c1ccc(CNC23CC4CC(CC(C4)C2)C3)cc1 | 1.7 | 21.8 | 8 | 4.8 | –
